Source: ChEMBL document CHEMBL5042469, “Unique Molecular Interaction with the Histone Deacetylase 6 Catalytic Tunnel: Crystallographic and Biological Characterization of a Model Chemotype” (J Med Chem, 2021)
Each block holds one compound with its values, some of them ahead of it.

Tests used:
[1] = tested on: MV4-11; test: Induction of apoptosis in human MV4-11 cells assessed as late apoptotic cells at 0.50 uM incubated for 15 mins by Annexin-V/FITC staining based FACS analysis (reference value: 4.36%); format: functional; details: dose 0.5 µM, 0.25 h
How it was run: (§1)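 MV4-11 cells were dosed, then washed twice in cold PBS and resuspended in binding buffer at 1×10^6 cells/mL. Cells were stained with FITC-annexin V and propidium iodide for 15 min in the dark, diluted with binding buffer and analysed by flow cytometry within 1 h. Quadrants: LL viable, LR early apoptotic, UR late apoptotic. Duplicate experiments averaged; DMSO control.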

[2] = tested on: MV4-11; test: Induction of apoptosis in human MV4-11 cells assessed as viable cells at 1 uM incubated for 15 mins by Annexin-V/FITC staining based FACS analysis (reference value: 84.58%); format: functional; details: MV4-11, 0.25 h, read-out: Activity; how it was run: as §1
[3] = tested on: MV4-11; test: Induction of apoptosis in human MV4-11 cells assessed as viable cells at 0.50 uM incubated for 15 mins by Annexin-V/FITC staining based FACS analysis (reference value: 84.58%); format: functional; details: MV4-11, 0.25 h, read-out: Activity; how it was run: as §1
[4] = tested on: MV4-11; test: Induction of apoptosis in human MV4-11 cells assessed as early apoptotic cells at 1 uM incubated for 15 mins by Annexin-V/FITC staining based FACS analysis (reference value: 7.28%); format: functional; details: 0.25 h; how it was run: as §1
[5] = tested on: MV4-11; test: Induction of apoptosis in human MV4-11 cells assessed as early apoptotic cells at 0.25 uM incubated for 15 mins by Annexin-V/FITC staining based FACS analysis (reference value: 7.28%); format: functional; how it was run: as §1
[6] = tested on: MV4-11; test: Induction of apoptosis in human MV4-11 cells assessed as late apoptotic cells at 0.25 uM incubated for 15 mins by Annexin-V/FITC staining based FACS analysis (reference value: 4.36%); format: functional; how it was run: as §1
[7] = tested on: MV4-11; test: Induction of apoptosis in human MV4-11 cells assessed as viable cells at 2 uM incubated for 15 mins by Annexin-V/FITC staining based FACS analysis (reference value: 84.58%); format: functional; details: MV4-11, 0.25 h, read-out: Activity; how it was run: as §1
[8] = tested on: MV4-11; test: Induction of apoptosis in human MV4-11 cells assessed as viable cells at 0.25 uM incubated for 15 mins by Annexin-V/FITC staining based FACS analysis (reference value: 84.58%); format: functional; details: MV4-11, 0.25 h, read-out: Activity; how it was run: as §1
[9] = Stability in mouse plasma assessed as compound remaining measured after 30 mins; format: ADME, cell-free; details: read-out: Stability
[10] = tested on: MV4-11; test: Induction of apoptosis in human MV4-11 cells assessed as late apoptotic cells at 0.25 uM incubated for 15 mins by Annexin-V/FITC staining based FACS analysis (reference value: 4.17%); format: functional; how it was run: as §1
[11] = Stability in mouse plasma measured assessed as compound remaining after 60 mins; format: ADME, cell-free; details: read-out: Stability
[12] = tested on: MV4-11; test: Induction of apoptosis in human MV4-11 cells assessed as early apoptotic cells at 2 uM incubated for 15 mins by Annexin-V/FITC staining based FACS analysis (reference value: 0.70%); format: functional; details: 0.25 h; how it was run: as §1
[13] = Half life in human whole blood incubated for 1 hr; format: ADME, tissue-based
How it was run: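 Compound was incubated in mouse plasma or in pooled human whole blood. […] Triplicate studies, averaged.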

[14] = tested on: MV4-11; test: Induction of apoptosis in human MV4-11 cells assessed as late apoptotic cells at 0.50 uM incubated for 15 mins by Annexin-V/FITC staining based FACS analysis (reference value: 4.17%); format: functional; details: dose 0.5 µM, 0.25 h; how it was run: as §1
[15] = Stability in human whole blood assessed as compound remaining measured after 30 mins; format: ADME, tissue-based; details: read-out: Stability
[16] = tested on: MV4-11; test: Induction of apoptosis in human MV4-11 cells assessed as early apoptotic cells at 0.25 uM incubated for 15 mins by Annexin-V/FITC staining based FACS analysis (reference value: 0.70%); format: functional; how it was run: as §1
[17] = tested on: MV4-11; test: Induction of apoptosis in human MV4-11 cells assessed as late apoptotic cells at 1 uM incubated for 15 mins by Annexin-V/FITC staining based FACS analysis (reference value: 4.17%); format: functional; details: 0.25 h; how it was run: as §1
[18] = tested on: MV4-11; test: Induction of apoptosis in human MV4-11 cells assessed as viable cells at 1 uM incubated for 15 mins by Annexin-V/FITC staining based FACS analysis (reference value: 35.53%); format: functional; details: MV4-11, 0.25 h, read-out: Activity; how it was run: as §1
[19] = tested on: MV4-11; test: Induction of apoptosis in human MV4-11 cells assessed as early apoptotic cells at 4 uM incubated for 15 mins by Annexin-V/FITC staining based FACS analysis (reference value: 0.70%); format: functional; details: 0.25 h; how it was run: as §1
[20] = tested on: MV4-11; test: Induction of apoptosis in human MV4-11 cells assessed as viable cells at 0.25 uM incubated for 15 mins by Annexin-V/FITC staining based FACS analysis (reference value: 35.53%); format: functional; details: MV4-11, 0.25 h, read-out: Activity; how it was run: as §1
[21] = molecular target: Histone deacetylase 2 (Homo sapiens, UniProt Q92769); test: Inhibition of full length human HDAC2 using FAM-labeled acetylated peptide as substrate by electrophoretic mobility shift assay
Sequence of Histone deacetylase 2 (Q92769 whole entry, canonical isoform): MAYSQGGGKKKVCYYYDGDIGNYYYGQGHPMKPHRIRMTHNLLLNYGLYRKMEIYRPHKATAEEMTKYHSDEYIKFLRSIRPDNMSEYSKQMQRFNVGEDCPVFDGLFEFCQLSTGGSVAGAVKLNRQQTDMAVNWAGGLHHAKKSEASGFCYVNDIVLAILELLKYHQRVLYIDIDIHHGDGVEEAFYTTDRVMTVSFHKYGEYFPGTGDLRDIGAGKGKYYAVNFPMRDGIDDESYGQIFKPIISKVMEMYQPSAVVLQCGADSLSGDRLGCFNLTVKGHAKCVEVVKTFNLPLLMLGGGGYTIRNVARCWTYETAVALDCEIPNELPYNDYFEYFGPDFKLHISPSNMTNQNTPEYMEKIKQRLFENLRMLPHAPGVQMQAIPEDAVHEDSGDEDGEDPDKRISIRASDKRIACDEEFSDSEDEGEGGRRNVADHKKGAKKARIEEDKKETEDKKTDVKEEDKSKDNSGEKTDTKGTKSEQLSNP
How it was run: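 Full-length human HDAC isoform enzymatic assay by electrophoretic mobility shift, using a FAM-labelled acetylated peptide substrate. […] Values are the mean of duplicate experiments with 95% confidence intervals.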

[22] = Half life in Balb/c mouse at 50 mg/kg, ip by LC-MS/MS analysis; format: ADME, organism-based; details: in vivo
How it was run: (§2)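 Male BALB/c mice received a single intraperitoneal dose from a 50 mg/mL solution in 5% DMSO, 30% PEG400, 1% Tween80 and 64% saline. Blood was collected at several time points and the compound quantified by triple-quadrupole LC-MS/MS.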

[23] = Stability in human whole blood assessed as compound remaining measured after 60 mins; format: ADME, tissue-based; details: read-out: Stability
[24] = Kinetic solubility in pH 7.4 PBS buffer assessed as saturation concentration by HPLC analysis; format: physicochemical
[25] = Cmax in Balb/c mouse at 50 mg/kg, ip by LC-MS/MS analysis; format: ADME, organism-based; set-up: route intraperitoneal, dose 50 mg/kg; details: in vivo; how it was run: as §2

Structure (SMILES): O=C(CCCCCCNC(=O)c1cnc(N(c2ccccc2)c2ccccc2Cl)nc1)NO [CITARINOSTAT]
- Activity [1]: 5.77%
- viability at 1 µM [2]: 68.4%
- viability at 0.5 µM [3]: 81.4%
- Activity [4]: 16.25%
- Activity [5]: 7.93%
- Activity [6]: 4.65%
- viability at 2 µM [7]: 42.4%
- viability at 0.25 µM [8]: 84.3%

- remaining at 0.5 h [9]: 79.8%
- remaining at 1 h [11]: 68%
- t1/2 [13]: 1.8 h
- remaining at 0.5 h [15]: 80.8%
- IC50 [21]: 4.97 µM
- t1/2 [22]: 1.7 h
- remaining at 1 h [23]: 68.9%
- Kinetic_solubility [24]: 161.5 µM
- Cmax [25]: 95.1 ng/mL
Structure (SMILES): O=C(NO)c1ccc(CN(Cc2cccnc2)S(=O)(=O)c2cc(F)c(F)c(F)c2F)cc1
- Activity [10]: 3.29%
- Activity [12]: 2.45%
- Activity [14]: 5.46%
- Activity [16]: 0.94%
- Activity [17]: 6.87%
- viability at 1 µM [18]: 17.1%
- Activity [19]: 2.55%
- viability at 0.25 µM [20]: 33.1%
